Measured values reported in PubChem BioAssay AID463073 (The Scripps Research Institute Molecular Screening Center, 2010).
About 10 (0.5%) of roughly 2,000 compounds were called active. Many of the other results were omitted from the sample, so actives are more common in it than they were. Values without a mark were called inactive.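 The calls were made as follows: active = inhibition above 30%; inactive = the rest.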 Residues, ends and D or L forms follow the SMILES beside them.

Target: Protein-arginine deiminase type-4 (Homo sapiens) (UniProt Q9UM07)
Assay: blockers of protein arginine deiminase 4 – biochemical, fluorescence polarization, primary screen (AID 463073);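 also: 0% = PAD4 with DMSO and 100% = wells lacking PAD4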
Details: recombinant PAD4, RFA probe fluorescence polarization; at 5 µM; stronger effect = higher value
Method in brief: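 System: recombinant PAD4. Amount: PAD4 at 2 µM in dispensed buffer, before additions. Doses: single 5 µM final compound concentration. Timing: 30 min 25 °C preincubation, 5 h 37 °C labeling. Benchmarks: wells lacking PAD4 as full-inhibition control. Repeats: single well per compound. Measured by: FP, ex 525 nm, em 598 nm.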

Protein-arginine deiminase type-4 (Homo sapiens), sequence (Q9UM07 whole entry, looked up): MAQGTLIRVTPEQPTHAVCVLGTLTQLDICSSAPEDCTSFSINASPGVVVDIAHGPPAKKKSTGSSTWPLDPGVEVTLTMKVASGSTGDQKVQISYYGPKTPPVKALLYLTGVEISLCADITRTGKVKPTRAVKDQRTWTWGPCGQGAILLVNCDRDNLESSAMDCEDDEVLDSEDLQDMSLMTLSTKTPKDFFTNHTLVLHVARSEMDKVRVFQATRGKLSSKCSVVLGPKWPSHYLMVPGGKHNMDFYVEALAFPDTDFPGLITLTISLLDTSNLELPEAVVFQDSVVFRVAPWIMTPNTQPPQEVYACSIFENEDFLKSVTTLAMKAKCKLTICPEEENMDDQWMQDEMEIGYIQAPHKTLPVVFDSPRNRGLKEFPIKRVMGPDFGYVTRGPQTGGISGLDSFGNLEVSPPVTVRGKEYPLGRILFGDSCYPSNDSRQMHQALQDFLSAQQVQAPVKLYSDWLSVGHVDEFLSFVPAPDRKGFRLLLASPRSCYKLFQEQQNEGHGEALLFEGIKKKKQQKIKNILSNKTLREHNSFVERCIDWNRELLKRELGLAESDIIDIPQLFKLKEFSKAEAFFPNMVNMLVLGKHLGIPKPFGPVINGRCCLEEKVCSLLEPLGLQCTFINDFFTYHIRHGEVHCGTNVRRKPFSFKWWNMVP

Compound	inhibition
O=C(NCCc1nc2ccccc2[nH]1)c1cccc(Br)c1	2.09%
CCOC(=O)C1=C(C)N[C@@]2(O)c3ccccc3C(=O)[C@@]12O	5.29%
Cc1cccc(OCC(=O)Nc2ccc(C(=O)NCC(C)C)cc2)c1	0.21%
COc1ccc(N2C(=O)[C@@H]3[C@H](C2=O)[C@H]2c4ccccc4C=CN2[C@@H]3C(C)=O)cc1	37.2% (active)
Cc1cc(C)c(NC(=O)NC(=O)C(Cl)(Cl)Cl)c(C)c1	-2.27%
COc1ccc(C2=C(CN(C)C)C(c3ccccc3)c3ccccc3O2)cc1 (stereo unspecified)	-1.24%
COc1ccc(C(C)=O)c2c1OCCO2	6.78%
CCOC(=O)c1c(C)oc2c1C(=O)c1ccccc1C2=O	61.9% (active)
CC(NC(=O)c1ccc(OC2CCN(Cc3ccccn3)CC2)cc1)c1ccccc1 (stereo unspecified)	-1.87%
CC12CCC(C(=O)NNc3ccccc3)(C(=O)C1=O)C2(C)C (stereo unspecified)	-2.07%
CCN1C(=O)C(CC(=O)Nc2ccc(OC)cc2)N(CCc2ccc(F)cc2)C1=S (stereo unspecified)	3.71%
COc1cc(=O)n(C)c2ccccc12	0.98%
COc1cc(CNCCc2ccccc2F)ccc1OCC(=O)N1CCCCC1	-1.57%
C/C(=N\NC(=O)c1ccccc1[N+](=O)[O-])c1ccc(Br)s1	-5.19%
COC(=O)c1ccc2c(c1)C(=O)/C(=C/c1ccc(O)cc1)O2	2.19%
O=C(c1ccccc1)N1CCN(C(=O)c2ccccc2)CC1	-0.13%
O=C1Cc2ccccc2C(c2ccccc2)N1 (stereo unspecified)	0.84%
C/C=C(/C(=C/C)c1ccc(O)cc1)c1ccc(O)cc1	0.21%
Cc1ccc(S(=O)(=O)N[C@@H](Cc2ccccc2)C(=O)CCl)cc1	39.7% (active)
COC(=O)c1[nH]c2ccc(C)cc2c1NC(=O)CN1CCc2cc(OC)c(OC)cc2C1	0.78%
CC1(C)Cc2ccccc2C(C(Cc2ccccc2)C(N)=O)=N1 (stereo unspecified)	1.19%
COc1ccc(C2NC(C(=O)O)Cc3c2[nH]c2ccccc32)cc1CN1CCN(c2ccc(F)cc2)CC1 (stereo unspecified)	6.02%
O=C1OC(Nc2ccc3c(c2)OCO3)c2ccccc21 (stereo unspecified)	3.54%
C[N+](C)(C)CCCC(=O)c1ccc2c(c1)OCO2	3.91%

Compound	inhibition
NC(=O)[C@@H]1[C@@H]2C(=O)N(c3ccc(F)cc3)C(=O)[C@@H]2[C@H]2C=Cc3ccccc3N21	-1.24%
CCOc1ncnc2c1[nH]c1ccccc12	1.88%
CN1C(=O)C(O)(CC(=O)c2ccccc2O)c2cc(Br)ccc21 (stereo unspecified)	-1.81%
CC(=O)c1c(N)nc2n(c1=O)CCCCC2	2.24%
CC(C)CC(=O)Nc1ccc2oc(-c3ccncc3)nc2c1	1.75%
O=c1oc2c(CN3CCCCC3)c(O)ccc2c2c1CCCCC2	-1.21%
CCOC(=O)C(NC(C)=O)C(O)c1ccc([N+](=O)[O-])cc1 (stereo unspecified)	3%
COc1ccc(-c2nc(C)c(C(C)=O)n2O)cc1OC	2.19%
Cn1c(=O)c2c(nc(SCCN3CCCCC3)n2C)n(C)c1=O	4.29%
OCC1CCN(Cc2cn(Cc3ccccc3)nc2-c2cc3ccccc3o2)CC1	-3.81%
COC(=O)CN1CC(=O)N(c2ccccc2)C1=S	-0.98%
CC(OC(=O)c1cc(=O)[nH]c2ccccc12)C(=O)c1ccccc1 (stereo unspecified)	-0.79%
Cn1nc(-c2ccccn2)nc2c(=O)n(C)c(=O)nc1-2	98.2% (active)
COc1cc(NC(=S)NN2CCN(C)CC2)cc(OC)c1OC	-5.47%
COC(=O)[C@H]1[C@H]2C[C@@H]3c4[nH]c5cc(OC)ccc5c4CCN3C[C@H]2C[C@@H](OC(=O)c2ccc(N)cc2)[C@@H]1OC	6.06%
CC(C)Cc1cc(C(=O)N2CCC(N3CCC(C(=O)N4CCCC4)CC3)CC2)n[nH]1	1.19%
O=C1C2CC=C(Cl)CC2C(=O)N1CCc1c[nH]c2ccccc12 (stereo unspecified)	-0.53%
COc1ccc(-c2[nH]ncc2CN(C)C(C)c2ccon2)c(OC)c1 (stereo unspecified)	4.74%
COc1cc(OC)c2c(C)c(Cl)c(=O)oc2c1	5.74%
Cn1nc(-c2ccc(Cl)cc2)nc2c(=O)n(C)c(=O)nc1-2	90.7% (active)
COc1ccc2[nH]cc(C(=O)CCl)c2c1	2.86%
Cc1ccc2c(c1)C1OCCC1C1N2C(=O)C2C(C(=O)O)C3C=CC21O3 (stereo unspecified)	6.06%
Clc1ccc2c(c1)[C@H]1OCC[C@H]1[C@@H](c1ccco1)N2	1.39%
O=C1NCC2=C1C(c1ccccc1)Nc1ccccc1N2 (stereo unspecified)	58.3% (active)

Compound	inhibition
CC(=O)NC(CC(C)C)C(=O)NC(Cc1ccccc1)C(N)=O (stereo not drawn) (Ac-Leu-Phe-NH2; configuration not given here)	1.27%
CCOC(=O)c1cccc(C(=O)OCC)n1	-2.55%
CCOC(=O)C1NN=C(C(=O)c2ccccc2)C1c1ccc(Cl)cc1 (stereo unspecified)	1.88%
CCCCCCCC(=O)OCC(=O)[C@@]1(O)CC[C@H]2[C@@H]3CCC4=CC(=O)CC[C@]4(C)[C@H]3[C@@H](O)C[C@@]21C	4.58%
CC(=O)CCc1c(C)c2cccc(C)c2[nH]c1=O	2.48%
COC(=O)c1[nH]c(=O)c2ccccc2c1O	66.5% (active)
COc1ccc(O)c(C(=O)/C=C/c2cc3ccccc3o2)c1	0.93%
COc1cc2c(cc1OC)C(c1ccccc1)=NCC2	3.38%
CCNC(=O)c1sc2cc(C)ccc2c1Cl	0.99%
CC(C)OC(=O)c1ccc(NC(=O)c2cncc(Br)c2)cc1	3.13%
O=C1OC(c2ccccc2)=C/C1=C/c1cccs1	-2.45%
COc1cccc(OC)c1C(=O)NCCSC1CCCCC1	-2.94%
COc1cc(C2Nc3ccccc3NC3=C2C(=O)CC(c2ccc(OC)c(OC)c2)C3)ccc1O (stereo unspecified)	-5.4%
N#CCC(N)=C(C#N)C#N	0.67%
CS(=O)(=O)c1cccc(C(=O)Oc2ccccc2)c1	5.29%
OCC(O)CN1CCN(c2ccccc2)CC1 (stereo unspecified)	-2.45%
CC(=O)OC[C@H]1O[C@@H](Sc2cccc3cccnc23)[C@H](OC(C)=O)[C@@H](OC(C)=O)[C@H]1OC(C)=O	1.27%
O=C(NC(=S)Nc1nc(-c2ccccc2)cs1)c1ccco1	4.01%
CCOc1ccc(N2C(=O)CC(NCCNc3ccc([N+](=O)[O-])cn3)C2=O)cc1 (stereo unspecified)	9.78%
COC(=O)c1[nH]c2ccccc2c1NC(=O)CN1CCN(C/C=C/c2ccccc2)CC1	0.97%
COc1ccc(C(=O)Nc2nc3ccccc3c(=O)[nH]2)cc1	0.21%
COC(=O)[C@@H](N)CS	2.39%
O=C(c1ccc(-c2ccccc2)c(F)c1)C1CCCN(C(=O)c2cncs2)C1 (stereo unspecified)	3.12%
COc1ccc2oc(=O)c(-c3nc(C)cs3)cc2c1	3.51%

Compound	inhibition
COCCOC(=O)C1=C(N)OC2=C(C(=O)CCC2)C1c1cccnc1 (stereo unspecified)	1.53%
C[C@H](NC(=O)Nc1ccccc1F)C(=O)O	3.34%
Cc1coc2cc3oc(=O)c(CCC(=O)O)c(C)c3cc12	1.74%
O=C(O)c1cnccn1	1.59%
Cc1nc2cc3ccccc3cc2c(=O)[nH]1	-2.65%
CS(=O)(=O)Nc1cccc(C(=O)CC2(O)C(=O)Nc3ccc(Br)cc32)c1 (stereo unspecified)	0.36%
COc1ccc(C2(CCN=Cc3ccc(N(C)C)cc3)CCOC(C)(C)C2)cc1 (stereo unspecified)	4.88%
O=C(NCc1ccc2c(c1)OCO2)c1ccc2c(c1)OCCO2	2.19%
COc1ccc(N2C(=O)C3CCCN3C2=O)cc1 (stereo unspecified)	4.89%
Cc1ccsc1/C=C/C1=NCCCN1C	1.68%
CCOC(=O)C1=C2c3ccc4ccccc4c3CC(C)(C)N2C(=O)C1=O	4.17%
COc1ccc(OC(C)C(=O)Nc2ccccc2F)cc1 (stereo unspecified)	-0.2%
COC1=C(N)C(=O)c2nc(-c3nc(C(=O)O)c(C)c(-c4ccc(OC)c(OC)c4O)c3N)ccc2C1=O	92.5% (active)
CCOc1cccc(N2C(=O)CC(N(CCc3ccc(OC)c(OC)c3)C(=O)CC)C2=O)c1 (stereo unspecified)	4.11%
CC(=O)[C@@]1(O)CC[C@H]2[C@@H]3C[C@H](C)C4=CC(=O)C=C[C@]4(C)[C@@]3(F)[C@@H](O)C[C@@]21C	-5.68%
COc1ccc2c(C=O)cn(C)c2c1	-2.41%
O=C1CC[C@@H](CN(Cc2ccccc2)Cc2cn[nH]c2-c2cc3ccccc3o2)N1	-4.5%
COc1ccc(N2CCN(C(=S)NCc3ccccc3)CC2)cc1	-1.38%
CCOC(=O)c1cnc2ccccc2c1NCCO	1.39%
C=CCNc1nc2c(c(=O)n(C)c(=O)n2C)n1CC(=C)C	2.6%
COc1cc(SC)ccc1C(=O)NC(C)C	-4.36%
Cc1ccccc1-c1nn(-c2ccc(F)cc2F)cc1CNCCN(C)C	-4.06%
Cc1ccc(SCC(=O)Nc2nccs2)cc1	-3.72%
COc1ccc(C2NCCC3(O)CCCCC23)c(OC)c1OC (stereo unspecified)	-0.4%
